From ChEMBL document CHEMBL1122662, “3-Hydroxy-alpha-methyltyrosine progenitors: synthesis and evaluation of some (2-oxo-1,3-dioxol-4-yl)methyl esters” (J Med Chem, 1984) come the findings set out here.

Structures are written as SMILES.

Data set [1] can be described thus: Systemic availability with respect to methyldopa was determined. Type of data set: ADME. Put shortly: (§1)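 Randomized cross-over in four male beagles fasted overnight and 6 h postdose, water ad libitum. Single oral doses equal to 200 mg methyldopa; 100 mg methyldopa iv as reference. Jugular blood through 10 h. Plasma deproteinized with HClO4, internal standard ethyldopa, analyzed by C-18 HPLC with amperometric detection. AUC by trapezoids plus terminal extrapolation. Systemic availability relative to iv by Kwan-Till, constant nonrenal clearance; mean ± SD.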

Data set [2] is described as follows: Compound was evaluated for its urinary recovery after oral administration (200 mg) to Beagle dogs. Type of data set: ADME, organism-based, Canis lupus familiaris. Particulars: dog, urine, read-out: Activity. Put shortly: (§2)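 Four male beagles in cross-over, single oral doses equal to 200 mg methyldopa, 100 mg iv reference. Voided urine collected through 48 h, heated with HClO4 (99 °C, 15 min) to hydrolyze conjugates, methyldopa measured by HPLC-amperometry. Urinary recovery as % dose; renal clearance as total urinary recovery divided by plasma AUC; mean ± SD.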

Data set [3] in a line: Compound was evaluated for its bioavailability after oral administration (200 mg) to Beagle dogs. The settings on record: dog, in vivo. Type of data set: ADME, organism-based, Canis lupus familiaris. Put shortly: as §1
The nature of data set [4]: Compound was evaluated for its bioavailability after intravenous administration (100 mg) to Beagle dogs.
For data set [5], the system named is Rattus norvegicus. Nature of the data set: Antihypertensive activity was evaluated in SH rats by measuring imax reduction in mean arterial pressure at 0.24 mM/kg dose administered perorally; equivalent to 50 mg/kg of methyldopa. The settings on record: route oral. Type of data set: functional, Artery. Put shortly: (§3)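 Unanesthetized male Wistar-Okamoto spontaneously hypertensive rats (290-350 g, 16-24 weeks), six per group, dosed orally at 0.12, 0.24 or 0.47 mmol/kg, equal to 25, 50 or 100 mg/kg methyldopa; doses based on base weight. Arterial pressure recorded continuously by transducer, mean pressure printed every 1/2 h. Initial pressure and maximum fall recorded, mean ± SE.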

A short description of data set [6]: Compound was evaluated for its renal clearance after intravenous administration (100 mg) to Beagle dogs.
Data set [7] is described as follows: Compound was evaluated for its urinary recovery after intravenous administration (100 mg) to Beagle dogs.
Data set [8] in a line: Compound was evaluated for its renal clearance after oral administration (200 mg) to Beagle dogs. The settings on record: dog, in vivo, read-out: Renal clearance. Type of data set: ADME, organism-based, Canis lupus familiaris. In outline:
as §2

Data set [9] concerns Rattus norvegicus. Nature of the data set: Antihypertensive activity was evaluated in SH rats by measuring initial mean arterial pressure at 0.24 mM/kg dose administered perorally; equivalent to 50 mg/kg of methyldopa. Type of data set: functional, Artery. The settings on record: route oral. In outline:
as §3

Data set [10] concerns Rattus norvegicus. Nature of the data set: Antihypertensive activity was evaluated in SH rats by measuring max reduction in mean arterial pressure at 0.47 mM/kg dose administered perorally; equivalent to 100 mg/kg of methyldopa. Type of data set: functional, Artery. The settings on record: route oral. In outline:
as §3

For data set [11], the system named is Rattus norvegicus. Nature of the data set: Antihypertensive activity was evaluated in SH rats by measuring imax reduction in mean arterial pressure at 0.12 mM/kg dose administered perorally; equivalent to 25 mg/kg of methyldopa. Type of data set: functional, Artery. The settings on record: route oral. Put shortly:
as §3

Data set [12] concerns Rattus norvegicus. Nature of the data set: Antihypertensive activity was evaluated in SH rats by measuring initial mean arterial pressure at 0.12 mM/kg dose administered perorally; equivalent to 25 mg/kg of methyldopa. The settings on record: route oral. Type of data set: functional, Artery. Put shortly: as §3
For data set [13], the system named is Rattus norvegicus. Nature of the data set: Antihypertensive activity was evaluated in SH rats by measuring max reduction in mean arterial pressure at 0.24 mM/kg dose administered perorally; equivalent to 50 mg/kg of methyldopa. Type of data set: functional, Artery. The settings on record: route oral. Put shortly:
as §3

Data set [14] relates to Rattus norvegicus. Nature of the data set: Antihypertensive activity was evaluated in SH rats by measuring initial mean arterial pressure at 0.47 mM/kg dose administered perorally; equivalent to 100 mg/kg of methyldopa. Type of data set: functional, Artery. The settings on record: route oral. In outline: as §3

Turning to `C[C@](N)(Cc1ccc(O)c(O)c1)C(=O)O` [METHYLDOPA], the Activity is 92.1% in [1] and 57.7% in data set [7]. Besides, the dose excreted in [2] is 54.2%. For the same compound, the AUC in data set [3] amounted to 58300 ng·h/mL; in data set [4], 32600 ng·h/mL. Further, in the data set on Rattus norvegicus [5], the “Max reduction in mean arterial pressure” value is on record as 37 mmHg. The same compound gave a Renal clearance in [6] of 31.8 mL/min. Besides, the CL renal in [8] is 31.9 mL/min. The “Initial mean arterial pressure” value in the data set with Rattus norvegicus [9] was found to be 174 mmHg.

Consider `CC(OC(=O)C(C)(C)C)OC(=O)C(C)(N)Cc1ccc(O)c(O)c1.Cl` (stereo not given), for which the “Max reduction in mean arterial pressure” value is listed as 83 mmHg in the data set with Rattus norvegicus [10], 23 mmHg in the data set with Rattus norvegicus [11] and 60 mmHg in the data set on Rattus norvegicus [13]. Besides, the “Initial mean arterial pressure” value came to 181 mmHg with Rattus norvegicus [12], 179 mmHg with Rattus norvegicus [14] and 181 mmHg with Rattus norvegicus [9].

In data set [1], `Cc1oc(=O)oc1COC(=O)C(C)(N)Cc1ccc(O)c(O)c1` (stereo not given) had an Activity of 94.2%. Besides, the “Max reduction in mean arterial pressure” value in the data set on Rattus norvegicus [10] is given as 52 mmHg; with Rattus norvegicus [11], 29 mmHg; in the data set with Rattus norvegicus [13], 38 mmHg. In data set [2], the dose excreted amounted to 53.2%. Further, the “Initial mean arterial pressure” value in the data set on Rattus norvegicus [12] is recorded as 180 mmHg; with Rattus norvegicus [14] it was 164 mmHg; in the data set on Rattus norvegicus [9], 172 mmHg. Besides, the AUC in data set [3] is 61700 ng·h/mL. In addition, the CL renal in data set [8] amounted to 29.2 mL/min.

As to `CC(N)(Cc1ccc(O)c(O)c1)C(=O)OCc1oc(=O)oc1C(C)(C)C` (stereo not given), the Activity in data set [1] came to 55.7%. Also, the figures for the “Max reduction in mean arterial pressure” value with Rattus norvegicus [10], in the data set with Rattus norvegicus [11] and in the data set on Rattus norvegicus [13] were 93 mmHg, 24 mmHg and 45 mmHg, respectively. Further, the dose excreted in [2] turned out to be 31.4%. For the same compound, the “Initial mean arterial pressure” value with Rattus norvegicus [12] was 182 mmHg; in the data set with Rattus norvegicus [14], 185 mmHg; in the data set with Rattus norvegicus [9] it was 172 mmHg. In addition, the AUC in [3] amounted to 37400 ng·h/mL. In addition, in data set [8], the CL renal came out at 29.3 mL/min.
